Experimental data pooled from the literature.
Compare with care: the assays were run in different laboratories.
Target: DNA-dependent protein kinase catalytic subunit (PRKDC, Homo sapiens, UniProt P78527)

Compound | effect on | mode | technique | cell line | tested at | quantity | result
Cc1cnc(NC2CCOCC2)nc1-n1cnc(C(=O)NC(CN)c2cc(F)cc(Cl)c2)c1 (stereo not drawn) | enzyme activity | inhibitor | radiometric |  | 1 µM | remaining activity | 119%
COc1cc2ncnc(Nc3ccc(Oc4ccccc4)c(C)c3C)c2cc1OC | enzyme activity | inhibitor |  |  | 1 µM | inhibition | 9%
O=C(CSc1nc2nccnc2c(=O)n1CCc1ccccc1)Nc1nccs1 | enzyme activity | inhibitor |  |  | 10 µM | inhibition | 23%
CC(C)(C)c1nc(-c2cccc(NS(=O)(=O)c3c(F)cccc3F)c2F)c(-c2ccnc(N)n2)s1 | enzyme activity | inhibitor | radiometric |  | 1 µM | remaining activity | 92%
CNc1cc(Oc2cc(C(=O)Nc3cc(N4CCN(C)CC4)cc(C(F)(F)F)c3)ccc2C)ncn1 | target engagement in cells | inhibitor | chemoproteomics | Huh-7 | 1 µM | inhibition | -44.8%
Cc1cc(NC(=O)c2cccc3cc(-c4cccc5[nH]nc(N)c45)ccc23)ccc1F | enzyme activity | inhibitor |  |  | 0.1 µM | activity vs control | 99%
COc1cc2ncnc(Nc3ccc(Oc4ccccc4)cc3C)c2cc1OC | enzyme activity | inhibitor |  |  | 1 µM | inhibition | 9%
CC(C)(C)c1nc2c(s1)c1nc(N)ncc1c1ccc(NS(=O)(=O)c3c(F)cccc3F)c(F)c12 | enzyme activity | inhibitor | radiometric |  | 1 µM | remaining activity | 94%
Cc1ccc(C(=O)NCc2ccsc2)cc1C#Cc1cn(C(C)C)c2ncnc(N)c12 | enzyme activity | inhibitor |  |  | 1 µM | activity vs control | 95%
Cc1ccc(NC(=O)c2ccc(C)c(C(F)(F)F)c2)cc1C#Cc1nn(C2CCC(O)CC2)c2ncnc(N)c12 (stereo not drawn) | cell-free assay |  |  |  | 10 µM | remaining signal | 94%
CS(=O)(=O)Nc1cccc(-c2csc(NC(=O)CSc3nc4nccnc4c(=O)n3CCc3ccccc3)n2)c1 | enzyme activity | inhibitor |  |  | 10 µM | inhibition | 12%
C=CC(=O)Nc1cc(Nc2nccc(Nc3cc(Cl)c(F)cc3C(C)(C)O)n2)c(OC)cc1N1CC[C@@H](N(C)C)C1 | enzyme activity | inhibitor |  |  | 1 µM | inhibition | -1%
